Screens (PubChem BioAssay)
HTRA1 inhibitor: blocks human HTRA1 serine peptidase. recombinant HTRA1, FP-rhodamine activity-based probe, fluorescence polarization. inhibition, % at 5.96 µM. 0.5% of 340,000 active; in the data active = inhibition above about 36%
PAFAH1B2 FP inh: inhibitors of human PAFAH1B2. recombinant PAFAH1B2, FP-rhodamine activity probe, fluorescence polarization. inhibition, % at 3.39 µM. 1.2% of 340,000 active. AID 492953;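 active = inhibition above the mean of all tested compounds plus 3 SD, cut at about 24% in these data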
Target sequence (P68402 whole entry, looked up): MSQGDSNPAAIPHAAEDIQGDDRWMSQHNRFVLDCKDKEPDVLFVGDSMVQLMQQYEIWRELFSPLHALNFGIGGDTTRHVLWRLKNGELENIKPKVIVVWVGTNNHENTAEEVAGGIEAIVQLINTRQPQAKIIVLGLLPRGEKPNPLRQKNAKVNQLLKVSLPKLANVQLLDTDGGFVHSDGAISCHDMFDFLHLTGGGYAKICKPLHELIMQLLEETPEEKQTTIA
PAFAH2 FP inh: PAFAH2 (human) inhibition | inhibition, % at 3.39 µM | AID 492956 | recombinant PAFAH2, FP-rhodamine activity probe, fluorescence polarization | 0.99% of 340,000 active | Q99487;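 active = inhibition above the mean over all tested compounds plus 3 SD, cut at about 30% in these data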;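 note: inhibitors block probe labeling of enzyme so polarization drops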
PAFAH1B3 FP inh: blocks human PAF acetylhydrolase 1B catalytic subunit 3. Q15102. recombinant PAFAH1B3, FP-rhodamine probe, fluorescence polarization. inhibition, % at 3.39 µM. 0.28% of 340,000 active. AID 492972;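 active = inhibition above the screen-wide average of all tested compounds plus 3 SD, cut at about 25% in these data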
Target sequence (Q15102 whole entry, looked up): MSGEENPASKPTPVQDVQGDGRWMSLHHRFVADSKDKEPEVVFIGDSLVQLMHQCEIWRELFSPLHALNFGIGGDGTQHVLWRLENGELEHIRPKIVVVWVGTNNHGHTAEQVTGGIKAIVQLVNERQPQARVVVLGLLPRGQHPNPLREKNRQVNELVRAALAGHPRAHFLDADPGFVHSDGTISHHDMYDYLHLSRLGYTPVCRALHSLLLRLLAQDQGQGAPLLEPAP
ABHD4 inh: inhibitors of mouse ABHD4; Q8VD66; purified mABHD4, FP-Rh probe fluorescence polarization; inhibition, % at 8.92 µM; 0.54% of 370,000 active;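 active = inhibition exceeding the mean over every tested compound plus 3 SD, cut at about 30% in these data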
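Assay system: wild-type mouse ABHD4 protein; compound: single nominal dose of 8.92 µM, 0.89% DMSO final; schedule: 45 min + 60 min at 25 °C; measured by: FP readout, ex 525 nm / em 598 nm; evaluation: % inhibition of FP-Rh probe binding versus controls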
pPAFAH inh: pPAFAH (human) enzyme inhibition; Q13093; recombinant pPAFAH, FP-rhodamine probe fluorescence polarization; inhibition, % at 3.39 µM; 1.5% of 330,000 active;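 active = inhibition above the mean inhibition across the screen plus 3 SD, cut at about 25% in these data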;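 note: inhibitors block binding of the rhodamine activity-based probe so polarization drops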
Large screens that a line does not name were inactive. Most compounds without a hit are left out; they make up all but 2.8% or so of the library.

CNC(=S)N(Cc1ccc(OC)cc1)C1CC(=O)N(c2ccc(Cl)cc2)C1=O (configuration not stated)	PAFAH1B2 FP inh 33
Cc1cc(OC(=O)c2ccc(C)c(C)c2)c([N+](=O)[O-])c(=O)[nH]1	none
C[C@H](O)[C@@H]1C(=O)N2CCc3c([nH]c4c(-c5ccc6c(c5)OCO6)cccc34)[C@@H]2C[C@@H]1N(C)C(=O)Nc1ccccc1	none (no result: HTRA1 inhibitor, PAFAH1B2 FP inh, PAFAH2 FP inh, PAFAH1B3 FP inh, pPAFAH inh)
CC(C)c1ccc(NS(=O)(=O)c2ccc(N3C(=O)CCC3=O)cc2)cc1	pPAFAH inh 29.2
COc1ccccc1Cc1c(-c2ccc(Cl)cc2)nc2ccc(C)cn12	none (no result: HTRA1 inhibitor, PAFAH1B2 FP inh, PAFAH2 FP inh, PAFAH1B3 FP inh, pPAFAH inh)
CC(=O)OC[C@]12CC[C@H]3[C@@](C)(CC[C@H]4C(C)(C)CCC[C@]34C)[C@@H]1C[C@H](C1=CC(=O)O[C@H]1OC(C)=O)O2	pPAFAH inh 50 (no result: HTRA1 inhibitor, PAFAH1B2 FP inh, PAFAH2 FP inh, PAFAH1B3 FP inh, ABHD4 inh)
COc1ccc(NS(=O)(=O)c2cccc(C(=O)N3CCC3)c2)cc1	none
Cc1ccc(C)c(NS(=O)(=O)c2ccc(-c3cnc(C4CC4)o3)cc2)c1	pPAFAH inh 33
O=C(N/N=C\c1c(O)ccc2ccccc12)c1ccc(O)cc1	PAFAH1B3 FP inh 41.3, pPAFAH inh 25.9
COc1cccc(OC)c1C(=O)NC(C)CCc1ccccc1 (configuration not stated)	none
CCn1c(CSc2nnc(-c3cccnc3)n2-c2ccccc2C)nc2cc(C(=O)O)ccc21	pPAFAH inh 42 (no result: HTRA1 inhibitor, PAFAH1B2 FP inh, PAFAH2 FP inh, PAFAH1B3 FP inh, ABHD4 inh)
CCN(Cc1ccccc1)C(=O)CCc1nnc(CCCc2ccccc2)o1	PAFAH1B2 FP inh 26.0
O=C(Nc1ccccc1C(=O)O)c1cc(S(=O)(=O)Nc2cccc(F)c2)ccc1Cl	pPAFAH inh 31
COC(=O)C1CN(Cc2cn(CCC3OCCO3)nn2)CCS(=O)(=O)N1Cc1ccc(C)cc1 (configuration not stated)	none (no result: HTRA1 inhibitor, PAFAH1B2 FP inh, PAFAH2 FP inh, PAFAH1B3 FP inh, pPAFAH inh)
O=C(CSc1nc2ccccc2nc1N1CCCCC1)N1CCN(S(=O)(=O)c2ccccc2)CC1	none (no result: HTRA1 inhibitor, PAFAH1B2 FP inh, PAFAH2 FP inh, PAFAH1B3 FP inh, pPAFAH inh)
CN1/C(=C\C(=O)COC(=O)c2ccc(O)c(O)c2)C(C)(C)c2ccccc21	pPAFAH inh 32 (no result: HTRA1 inhibitor, PAFAH1B2 FP inh, PAFAH2 FP inh, PAFAH1B3 FP inh)
O=C(O)c1oc2ccccc2c1CSc1ccccn1	none
O=S(=O)(c1ccc(S(=O)(=O)N2CCC3(CC2)OCCO3)cc1)N1CCCC1	none
Cc1ccc(SCc2[nH]nc3c2C2(CCSCC2)C(C#N)=C(N)O3)cc1	PAFAH1B2 FP inh 38
CCN(C(=O)[C@@H](C)[C@@H](O)c1ccc(C(C)=O)cc1)c1ccccc1	none (no result: HTRA1 inhibitor, PAFAH1B2 FP inh, PAFAH2 FP inh, PAFAH1B3 FP inh, pPAFAH inh)
O=C(C1CCCN(S(=O)(=O)c2cccs2)C1)N1CCN(Cc2ccccc2)CC1 (configuration not stated)	none (no result: HTRA1 inhibitor, PAFAH1B2 FP inh, PAFAH2 FP inh, PAFAH1B3 FP inh, pPAFAH inh)
Cc1cccc(NS(=O)(=O)c2ccc(OCC(=O)N3CCCC3)cc2)c1	pPAFAH inh 34
CC(Oc1ccccc1)C(=O)Nc1nnc(S(=O)(=O)Nc2ccccc2)s1 (configuration not stated)	pPAFAH inh 29
Cc1[nH]nc2c1C1(CCN(C(=O)OCc3ccccc3)CC1)C(C#N)=C(N)O2	none
CC1(C)CC(=O)C2=C(C1)c1c(ccc3ccccc13)NC2c1ccc(C(=O)O)cc1 (configuration not stated)	none
COc1ccc(C2=Nc3cccc4cccc(c34)N2)cc1	none
Cc1c(C(=O)N2CCOCC2)cc(C(C)(C)C)n1-c1ccccc1	PAFAH1B2 FP inh 51.1
Cc1ccc(S(=O)(=O)N2CCCC2c2nc3ccccc3s2)cc1 (configuration not stated)	pPAFAH inh 31.2
N#C/C(=C\c1cc2c(cc1Br)OCO2)c1ccc(C(=O)O)cc1	PAFAH1B2 FP inh 32.5
CN(C)c1ccc(C(=O)Nc2nc3c(s2)CCCC3)cc1	none
O=C(O/N=C(\c1ccccc1)c1ccncc1)c1ccccc1F	PAFAH1B2 FP inh 33, PAFAH2 FP inh 53
O=C(COc1coc(CN2CCc3ccccc3C2)cc1=O)Nc1cccc(F)c1	pPAFAH inh 30
O=S(=O)(c1cc(Cl)cc(Cl)c1)N1CCCC1c1nc2ccccc2s1 (configuration not stated)	none
FC(F)(F)c1cccc(Cc2noc(CN(Cc3ccccn3)CC3CCCO3)n2)c1 (configuration not stated)	pPAFAH inh 32.5
